Source: ChEMBL document CHEMBL1125872, “Antiulcer agents. 5. Inhibition of gastric H+/K(+)-ATPase by substituted imidazo[1,2-a]pyridines and related analogues and its implication in modeling the high affinity potassium ion binding site of the gastric proton pump enzyme” (J Med Chem, 1991)

Tests used:
[1] = pKa value of the compound.; type: physicochemical
[2] = Compound was evaluated for the ability to inhibit H+/K+ -ATPase formation in rabbit gastric glands.; type: functional, tissue-based, Oryctolagus cuniculus, Stomach
Procedure, shortened: (§1)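 Isolated rabbit gastric glands (collagenase-digested corpus mucosa, 37 °C ~1 h, rinsed, in respiratory medium pH 7.4). 10 mg wet weight glands incubated in RM with 0.05 μCi [14C]aminopyrine, stimulated with 10^-4 M histamine, 37 °C, 1 h shaking. Acid formation read as aminopyrine uptake. Inhibitors diluted in methanol, final 1%. IC50 = 50% inhibition.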

[3] = species: Sus scrofa; assay: The percent of compound protonated at pH 7.4 in purified H+/K+ -ATPase from hog stomach.
[4] = Compound was evaluated for the ability to inhibit purified H+/K+ -ATPase at pH 7.4, by using gastric membrane vesicles prepared from hog stomach.; type: functional, tissue-based, Sus scrofa
Procedure, shortened: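 Lyophilized, K+-permeable hog gastric membrane vesicles (10 μg) preincubated with inhibitor 30 min at 37 °C in 2 mM Pipes-Tris pH 7.4 with 10 mM KCl. Reaction started with 2 mM ATP/2 mM MgCl2. Read-out is inorganic phosphate release. K+-stimulated activity = total minus basal Mg2+ activity. Inhibitors added from methanol, final 1%. IC50 = 50% inhibition.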

[5] = Inhibitory activity against histamine-stimulated gastric acid secretion in adult mengrel dogs, with surgically prepared Heidenhain pouches after peroral administration; type: functional; conditions: Canis lupus familiaris, Stomach, po
Procedure, shortened: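 Heidenhain pouch mongrel dogs under histamine-stimulated acid secretion, oral dosing 2-8 mg/kg. Reduction in acid output taken relative to the untreated control value in the same dog. ED50 by linear regression, with 95% confidence limits.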

[6] = Inhibitory activity against histamine-stimulated gastric acid secretion in adult mengrel dogs, with surgically prepared Heidenhain pouches after intravenous administration; type: functional; conditions: Canis lupus familiaris, Stomach
Procedure, shortened: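 Adult mongrel dogs with surgically prepared Heidenhain pouches, acid secretion stimulated by histamine. Intravenous dosing, 0.1-5 mg/kg. Acid output reduction measured against the non-drug control in the same animal. ED50 from linear regression, with 95% confidence limits.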

[7] = species: Oryctolagus cuniculus; assay: The percent of compound protonated at pH 7.4.; type: functional
[8] = Compound was evaluated for the ability to inhibitH+/K+ -ATPase formation in rabbit gastric glands.; type: functional, tissue-based, Oryctolagus cuniculus, Stomach; procedure, shortened: as §1

SMILES | pKa [1] | IC50 [2] [uM l-1] | Protonated [3] [%] | IC50 [4] [uM l-1] | ED50 [5] [mg/kg] | ED50 [6] [mg/kg] | Protonated [7] [%] | IC50 [8] [uM l-1]
Cc1ccn2c(CC#N)c(C)nc2c1OCc1ccccc1 | 5.67 | 0.4 | 1.83 | 13.7 |  |  |  | 
Cc1nc2c(/C=C/Cc3ccccc3)cccn2c1N | 6.75 | 14.1 | 18.3 | 8.6 |  |  |  | 
Cc1nc2c(CCc3ccccc3)cccn2c1N | 7.3 | 1.46 | 44.3 | 2.1 |  |  |  | 
Cc1nc2c(C/C=C/c3ccccc3)cccn2c1CC#N | 6 | 442 | 3.83 | 206 |  |  |  | 
Cc1nc2c(OCc3ccccc3)cccn2c1N | 6.81 | 0.31 | 20.4 | 0.89 |  |  |  | 
Cc1nc2c(OCc3ccccc3)cccn2c1CC#N | 5.5 |  |  |  |  |  |  | 
Cc1nc2c3c(ccn2c1CC#N)CCC(c1ccccc1)O3 (racemic) | 6 | 0.064 | 3.83 | 0.092 |  |  |  | 
Cc1nc2c(/C=C/Cc3ccccc3)cccn2c1CC#N | 5.7 | 3.8 | 1.96 | 14 |  |  |  | 
Cc1nc2c(CCc3ccccc3)cccn2c1CC#N | 6 | 0.13 | 3.83 | 2 | > 4.4 | 0.1 |  | 
Cc1nc2c(/C=C/c3ccccc3)cccn2c1C | 7.2 |  |  | 1.68 | 4.8 | 0.7 | 38.7 | 0.99
Cc1nc2c(OCc3ccccc3)nccn2c1N | 4.6 | 8.08 | 0.158 | 178 |  |  |  | 
Cc1nc2c(/C=C\c3ccccc3)cccn2c1C | 7.2 |  |  | 28.4 |  |  | 38.7 | 17.5
